# The list is not random: actives were taken first. Their share in the collection is about 4.7%.
# IMP-1 inh = inhibitors of Pseudomonas aeruginosa IMP-1 metallo-beta-lactamase; purified IMP-1, nitrocefin hydrolysis, epi-absorbance fluorescence; inhibition, % at 5.6 µM; 290,000 tested, 0.45% active;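 active = inhibition above the mean plus 3 SD of all compounds in the same screening run, cut at about 4.5% in these data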
#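 System: Purified recombinant IMP-1 metallo-beta-lactamase enzyme | Measured by: Fluorescence quenching readout, ex 480/em 530 nm | Replication: Singlicate | Incubation: 15 min preincubation plus 25 min reaction at 25 °C | Evaluation: Percent inhibition from optical density relative to buffer-blank wells | Benchmarks: DMSO with and without IMP-1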
# 697 NFkB inh = lowers PMA/ionomycin-induced NF-kB signal in 697 B cells; 697 B-cell NF-kB luciferase reporter, 16 h; inhibition, % at 4 µM; 330,000 tested, 0.33% active; in the data active = inhibition above about 35%
# aSyn 5UTR inh = MLPCN primary screen, SNCA 5' untranslated region | alpha-synuclein 5'UTR reporter, inhibitor activity | inhibition, % (tested at 7.5 µM) | 300,000 tested, 0.82% active | AID 1813; in the data active = inhibition above about 60%; inconclusive = no clear call, values can overlap the other calls;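 also: H4 neuroglioblastoma cells stably carrying SNCA 5'UTR luciferase fusion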
# Jurkat NFkB inh = lowers PMA/ionomycin-induced NF-kB signal in Jurkat cells. PMA/ionomycin-induced NF-kB luciferase reporter, luminescence. inhibition, % at 4 µM. 330,000 tested, 0.53% active; in the data active = inhibition above about 50%
# VIM-2 inhibitor = blocks Pseudomonas aeruginosa VIM-2 metallo-beta-lactamase; inhibition, % at 5.6 µM; purified VIM-2, nitrocefin hydrolysis, epi-absorbance fluorescence; 290,000 tested, 0.89% active;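 active = inhibition above the mean of all tested compounds plus 3 SD, cutoff set per screening run, cut at about 7.5% in these data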;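 also: red hydrolysis product quenches plate fluorescence so inhibitors raise well fluorescence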
# Mdm2-MdmX inh = human Mdm2/MdmX binding inhibition | O15151+Q00987 | SaOS-2 split-luciferase Mdm2/MdmX complementation, luminescence | inhibition, % at 8 µM | 330,000 tested, 3% active | AID 485346;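 active = inhibition of at least 50% at 8 µM in the primary screen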
# Target sequence (O15151 whole entry, looked up): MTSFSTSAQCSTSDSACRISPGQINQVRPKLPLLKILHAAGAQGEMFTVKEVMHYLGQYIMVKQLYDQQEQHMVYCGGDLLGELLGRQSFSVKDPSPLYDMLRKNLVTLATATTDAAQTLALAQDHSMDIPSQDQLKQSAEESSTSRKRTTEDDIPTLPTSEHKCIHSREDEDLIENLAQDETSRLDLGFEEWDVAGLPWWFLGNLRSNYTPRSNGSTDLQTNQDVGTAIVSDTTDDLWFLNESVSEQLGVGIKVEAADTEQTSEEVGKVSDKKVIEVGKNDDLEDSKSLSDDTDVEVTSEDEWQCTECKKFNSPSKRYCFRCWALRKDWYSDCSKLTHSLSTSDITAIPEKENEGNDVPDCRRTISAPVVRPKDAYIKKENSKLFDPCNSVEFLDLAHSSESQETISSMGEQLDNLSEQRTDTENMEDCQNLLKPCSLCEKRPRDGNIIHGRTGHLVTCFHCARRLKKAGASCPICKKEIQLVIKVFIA
# Target sequence (Q00987 whole entry, looked up): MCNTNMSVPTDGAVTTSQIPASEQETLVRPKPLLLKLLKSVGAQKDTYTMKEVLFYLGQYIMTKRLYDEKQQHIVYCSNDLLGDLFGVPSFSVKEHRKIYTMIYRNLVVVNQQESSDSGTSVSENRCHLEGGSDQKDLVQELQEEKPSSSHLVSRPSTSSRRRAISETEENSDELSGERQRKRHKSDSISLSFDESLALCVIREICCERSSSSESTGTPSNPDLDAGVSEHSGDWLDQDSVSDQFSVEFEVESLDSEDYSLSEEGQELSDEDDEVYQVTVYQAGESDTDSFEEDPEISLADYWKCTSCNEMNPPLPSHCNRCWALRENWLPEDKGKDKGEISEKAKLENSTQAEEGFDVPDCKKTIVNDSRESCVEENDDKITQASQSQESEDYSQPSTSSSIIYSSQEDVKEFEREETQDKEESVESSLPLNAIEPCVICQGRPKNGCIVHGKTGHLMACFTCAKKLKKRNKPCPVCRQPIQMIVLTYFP
# Mdm2-MdmX conf = human Mdm2/MdmX binding inhibition, confirmed; shares compounds with Mdm2-MdmX inh; 10,000 tested, 55% active; luminescent assay; inhibition, % at 8 µM; in the data active = inhibition above about 40%
# FLuc counter = counter-screen for Mdm2/MdmX inhibitors: full-length luciferase. shares compounds with Mdm2-MdmX inh. 6,200 tested, 77% active. SaOS-2 full-length luciferase counterscreen, luminescence. inhibition, % at 8 µM. AID 504607;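 active = mean inhibition at 8 µM reaching about 37%, which flags the compound as non-specific, limit read from the data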;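 also: p53-null SaOS-2 cells with luciferase driven by a doxycycline-inducible promoter; compound on cells about two nights before reading with doxycycline added after day one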
# Numbers stand for hits; . = inactive; ? = inconclusive; / = no result given.
SMILES,IMP-1 inh,697 NFkB inh,aSyn 5UTR inh,Jurkat NFkB inh,VIM-2 inhibitor,Mdm2-MdmX inh,Mdm2-MdmX conf,FLuc counter
Cc1cccn2c(=O)c3cc(C(=O)NC4CCCCC4)n(C)c3nc12,.,.,.,.,.,.,/,/
COc1ccc2cc3c(N)nn(C(=O)c4ccc(Cl)c([N+](=O)[O-])c4)c3nc2c1,.,.,.,.,.,83,88,57
COc1ccc(Nc2nc(C(F)(F)F)nc(C)c2C#N)cc1,.,.,.,.,.,.,/,/
CCOc1ccccc1N1CC(C(=O)Nc2cccc(S(=O)(=O)N3CCCCC3)c2)CC1=O (configuration not stated),.,.,.,.,.,.,/,/
Cc1ccc(S(=O)(=O)N2CCCCC2)cc1NC(=O)CNc1ccc(C(F)(F)F)cc1,/,.,.,.,/,.,/,/
O=C(Nc1nc(-c2ccccn2)cs1)c1ccc(-c2ccccc2F)o1,/,.,/,.,/,57,50,63
CCOc1ccc2cc(C(=O)NCc3ccccc3)c(=N)oc2c1,.,.,.,.,.,.,/,/
COc1ccc(CNC(=O)CSc2nc3ccc(N)cc3s2)cc1,.,.,.,.,.,.,/,/
CCN(Cc1ccccc1)S(=O)(=O)c1ccc(C(=O)N(CCCN(C)C)c2nc3c(F)cccc3s2)cc1,.,.,.,.,.,.,/,/
Cc1ccccc1[C@@]1(C)ON(c2ccccc2C(F)(F)F)C1=O,/,.,/,.,/,81,.,/
COc1cccc(NC(=O)CSc2nc3c([nH]c4ccccc43)c(=O)n2C)c1,.,.,.,.,.,54.8,.,/
CCOc1ccc(-n2nnc3c(=O)n(CC(=O)Nc4cc(C)on4)cnc32)cc1,.,.,.,.,.,56,.,/
O=[N+]([O-])c1ccc(O)c(Nc2ncnc3ccccc23)c1,.,.,.,.,.,60,.,/
O=C(COc1ccc2ccccc2c1)NNC(=O)C(=O)Nc1ccccc1,.,.,.,.,.,53,60,99
CCN1C(=O)c2cccc3c(S(=O)(=O)NCc4cccnc4)ccc1c23,.,.,.,.,.,.,/,/
Cc1cc(NC(=O)CC2CCCC2)n(-c2nc3ccccc3[nH]2)n1,.,.,.,.,.,57,.,/
COc1ccc(NC(=O)c2ccccc2NC(=O)NC2CCCCC2)cc1,.,.,.,.,.,.,/,/
COc1ccccc1CN(Cc1nc2ccccc2c(=O)[nH]1)S(=O)(=O)c1ccc2ccccc2c1,.,.,.,.,.,72,.,/
O=C(COc1cc(O)c2c(=O)cc(-c3ccccc3)oc2c1)c1ccccc1,.,.,.,.,.,.,/,/
CCOc1cc(CNCCCN2CCOCC2)ccc1OCC(=O)Nc1cccc2ccccc12,.,.,.,.,.,78,54,54
COc1cccc2[nH]c3c(N4CCCCC4)ncnc3c12,.,.,.,.,.,.,/,/
Cc1c([N+](=O)[O-])c2ccc(O)cc2n1-c1ccccc1,.,.,.,.,.,66,65,.
Cc1ccc(OCC(=O)NNC(=S)NC(=O)c2cccs2)c(C)c1,.,.,.,.,.,51,.,/
O=c1cc(Nc2ccc3c(c2)OCCO3)[nH]c(=O)n1-c1ccc(Br)cc1,.,.,.,.,.,55.1,.,/
CC1CN(c2ncc(/C=N/NC(=O)c3ccccc3O)s2)CC(C)O1 (configuration not stated),.,.,.,.,.,.,/,/
SMILES,IMP-1 inh,697 NFkB inh,aSyn 5UTR inh,Jurkat NFkB inh,VIM-2 inhibitor,Mdm2-MdmX inh,Mdm2-MdmX conf,FLuc counter
CC(C)C(C)N(Cc1ccc(C(=O)O)cc1)C(=O)c1ccc2ccccc2n1 (configuration not stated),/,.,.,.,/,.,/,/
COc1ccc(C(O)(CC(C)C)C(CN2CCOCC2)c2ccccc2)cc1 (configuration not stated),.,.,66,.,.,77,77,.
O=C(/C=C/c1ccccc1)NC(NC(=S)Nc1cccc(O)c1)C(Cl)(Cl)Cl (configuration not stated),.,.,.,.,.,.,/,/
O=C(COc1ccc(F)cc1)Nc1nc(-c2ccccn2)cs1,/,.,.,.,/,63.5,69.7,61.5
CCCc1nnc(SCC(=O)Nc2ccccc2Cl)n1CC1CCCO1 (configuration not stated),.,.,.,.,.,.,/,/
Cc1ccc(-n2c(C)c([N+](=O)[O-])c3ccc(O)cc32)cc1,.,.,.,.,.,.,65,.
CC(=O)Nc1nc2ccc(NC(=O)c3ccco3)cc2s1,.,.,.,.,.,.,/,/
Cc1[nH]c2ccccc2c1/C=N/NC(=O)c1cccs1,.,.,.,.,.,.,/,/
N#C/C(=C\c1ccccc1[N+](=O)[O-])C(=O)NCc1ccccc1,.,.,.,.,.,.,/,/
O=c1[nH]c(=O)n(Cc2ccco2)c2c1C(C(F)(F)F)(C(F)(F)F)N=C(CCc1ccccc1)N2,.,.,.,.,.,51,.,65
Cc1ccc(OCc2cc(C(=O)N(CCO)Cc3cccs3)no2)cc1C,.,.,.,.,.,.,/,/
COc1cc(OC)cc(C(=O)Nc2ccccc2-c2nnn(CC(=O)Nc3cc(C)on3)n2)c1,.,.,.,.,.,71,.,/
Cc1cccc(NC(=O)CSc2nc3ccccc3nc2N2CCCCC2)c1,.,.,.,.,.,96.2,43.9,101.9
COC(=O)CN(C)C(=O)c1ccccc1OC1CCN(S(C)(=O)=O)CC1,.,.,.,.,.,.,/,/
COc1ccc(/C=N/NC(=S)Nc2cccc(C(=O)O)c2)cc1,.,.,.,.,.,.,/,/
O=C(C#Cc1cccc([N+](=O)[O-])c1)c1ccccc1,.,.,.,.,.,72.5,63.4,52.1
Cn1c(=O)[nH]c(=O)c2c1nc(N1CCN(c3ccccc3)CC1)n2CCSc1ncccn1,.,.,.,.,.,54,.,/
CCOC(=O)c1sc(NC(=O)C2CC(=O)N(c3ccccc3OC)C2)nc1C (configuration not stated),/,.,/,.,/,.,/,/
C/C(Cl)=C\Cn1c(O)c(N=NC(N)=S)c2ccccc21,.,.,.,.,.,.,/,/
COc1ccc(NC(=O)C(=O)N/N=C\c2ccc(CNC(=O)C(=O)Nc3ccc(C)c(C)c3)o2)c(OC)c1,.,.,88.4,.,.,91.6,46.4,94.8
